In ChEMBL document CHEMBL1212762, “In vivo activity of ceftobiprole in murine skin infections due to Staphylococcus aureus and Pseudomonas aeruginosa” (Antimicrob Agents Chemother, 2010):

What was measured:
[1] = Half life in immunocompetent SKH1 mouse plasma at 12.5 mg/kg, sc; type: ADME, organism-based; set-up: dose 12.5 mg/kg, route subcutaneous
Procedure, shortened: (§1)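 Female SKH1 hairless mice, immunocompetent or cyclophosphamide-neutropenic, infected s.c. with MRSA OC 8525 or P. aeruginosa OC 4354 on the Cytodex beads (left flank), sterile beads on the right. Single dose 24 h later: s.c. at the nape, or linezolid 50 mg/kg oral. Plasma and skin (DMSO homogenate) sampled over time, HPLC with diode array.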

Pseudomonas aeruginosa [2] = assay: Antimicrobial activity against Pseudomonas aeruginosa OC 4351 infected in immunocompromized SKH1 mouse assessed as lesion volume at 6.2 mg/kg/day, sc measured after 48 hrs postinfection (reference value: 2234 mm3); type: functional; conditions: route subcutaneous
Staphylococcus aureus [3] = assay: Antimicrobial activity against methicillin-resistant Staphylococcus aureus OC 8525 infected immunocompetent SKH1 mouse assessed as lesion volume at 1.6 mg/kg/day, sc measured after 48 hrs postinfection (reference value: 1535 mm3); conditions: route subcutaneous
Zone of skin [4] = assay: fAUC (0-infinity) in immunocompetent SKH1 mouse skin at 50 mg/kg, sc; type: ADME, organism-based; set-up: dose 50 mg/kg, route subcutaneous; conditions: in vivo; procedure, shortened: as §1
Staphylococcus aureus [5] = assay: Antimicrobial activity against methicillin-resistant Staphylococcus aureus OC 8525 infected immunocompetent SKH1 mouse assessed as lesion volume at 100 mg/kg/day, sc measured after 48 hrs postinfection (reference value: 1535 mm3); conditions: route subcutaneous
Staphylococcus aureus [6] = assay: Antimicrobial activity against methicillin-resistant Staphylococcus aureus OC 8525 infected immunocompetent SKH1 mouse assessed as lesion volume at 6.2 mg/kg/day, sc measured after 48 hrs postinfection (reference value: 1535 mm3); conditions: route subcutaneous
Plasma [7] = assay: fAUC (0-infinity) in immunocompromized SKH1 mouse plasma at 50 mg/kg, sc; type: ADME, organism-based; set-up: dose 50 mg/kg, route subcutaneous; conditions: in vivo; procedure, shortened: as §1
Pseudomonas aeruginosa [8] = assay: Antimicrobial activity against Pseudomonas aeruginosa OC 4354 infected in immunocompromized SKH1 mouse assessed as lesion volume at 6.2 mg/kg/day, sc measured after 48 hrs postinfection (reference value: 2195 mm3); type: functional; conditions: route subcutaneous
Pseudomonas aeruginosa [9] = assay: Antimicrobial activity against Pseudomonas aeruginosa OC 4351 infected in immunocompromized SKH1 mouse assessed as log change in bacterial colony forming units at 25 mg/kg/day, sc; type: functional; conditions: route subcutaneous
Procedure, shortened: (§2)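 Female SKH1 hairless mice made neutropenic with ip cyclophosphamide (150 mg/kg 5 days and 100 mg/kg 1 day before infection). 0.2 ml s.c. Cytodex bead (0.1% vol/vol) inoculum in BHI: OC 4351 left flank, OC 4354 right flank. Drug s.c. at 1, 3, 25, 27 h postinfection. Killed at 48 h; skin homogenised in saline, plated on TSA 18 h 37°C; Δlog CFU/g versus inoculum. 5 mice/dose, run twice.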

Plasma [10] = assay: fCmax in immunocompromized SKH1 mouse plasma at 50 mg/kg, sc; type: ADME, organism-based; set-up: dose 50 mg/kg, route subcutaneous; conditions: in vivo; procedure, shortened: as §1
[11] = Protein binding in mouse plasma; type: ADME, cell-free; conditions: read-out: PPB (converted)
Staphylococcus aureus [12] = assay: Antimicrobial activity against methicillin-susceptible Staphylococcus aureus Smith OC 4172 infected in SKH1 mouse assessed as log change in bacterial colony forming unit per gram of skin tissue at 25 mg/kg/day, sc (reference value: 1.6 deltalog CFU); type: functional; conditions: route subcutaneous
Procedure, shortened: (§3)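 Female hairless immunocompetent SKH1 mice were anaesthetised and injected s.c. with 0.2 ml Cytodex bead inoculum (0.1% vol/vol beads in BHI; 6.7–7.0 log10 CFU/mouse): MSSA OC 4172 in the left flank, MRSA OC 8525 in the right. Drug was given at 1, 3, 25 and 27 h post-infection. At 48 h, flank lesions were excised, weighed and homogenised in saline, then plated on TSA (18 h, 37°C). The value is Δlog CFU/g versus the inoculum, from 5 mice/dose, run twice and pooled.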

Staphylococcus aureus [13] = assay: Antimicrobial activity against methicillin-susceptible Staphylococcus aureus Smith OC 4172 infected in SKH1 mouse assessed as log change in bacterial colony forming unit per gram of skin tissue at 1.6 mg/kg/day, sc (reference value: 1.6 deltalog CFU); type: functional; conditions: route subcutaneous
Pseudomonas aeruginosa [14] = assay: Antimicrobial activity against Pseudomonas aeruginosa OC 4351 infected in immunocompromized SKH1 mouse assessed as lesion volume at 1.6 mg/kg/day, sc measured after 48 hrs postinfection (reference value: 2234 mm3); type: functional; conditions: route subcutaneous
Staphylococcus aureus [15] = assay: Antimicrobial activity against methicillin-resistant Staphylococcus aureus OC 8525 infected in SKH1 mouse assessed as log change in bacterial colony forming unit per gram of skin tissue at 1.6 mg/kg/day, sc (reference value: 0.8 deltalog CFU); type: functional; conditions: route subcutaneous; procedure, shortened: as §3
Plasma [16] = assay: fAUC (0-infinity) in immunocompetent SKH1 mouse plasma at 12.5 mg/kg, sc; type: ADME, organism-based; set-up: dose 12.5 mg/kg, route subcutaneous; conditions: in vivo; procedure, shortened: as §1
Zone of skin [17] = assay: fCmax in Staphylococcus aureus infected immunocompetent SKH1 mouse skin at 50 mg/kg, sc; type: ADME, organism-based; set-up: dose 50 mg/kg, route subcutaneous; conditions: in vivo; procedure, shortened: as §1
Pseudomonas aeruginosa [18] = assay: Antimicrobial activity against Pseudomonas aeruginosa OC 4354 infected in immunocompromized SKH1 mouse assessed as log change in bacterial colony forming unit at 25 mg/kg/day, sc; type: functional; conditions: route subcutaneous; procedure, shortened: as §2
Zone of skin [19] = assay: fCmax in Staphylococcus aureus infected […] SKH1 mouse skin at 50 mg/kg, sc; type: ADME, organism-based; set-up: dose 50 mg/kg, route subcutaneous; conditions: in vivo
Pseudomonas aeruginosa [20] = assay: Antimicrobial activity against Pseudomonas aeruginosa OC 4354 assessed as inhibition of growth by broth microdilution method; type: functional
Staphylococcus aureus [21] = assay: Antimicrobial activity against methicillin-susceptible Staphylococcus aureus Smith OC 4172 infected immunocompetent SKH1 mouse assessed as lesion volume at 100 mg/kg/day, sc measured after 48 hrs postinfection (reference value: 1181 mm3); conditions: route subcutaneous
[22] = fT>MIC in Staphylococcus aureus Smith OC 4172 infected sc dosed SKH1 mouse at 50 mg/kg, sc administered twice at 1 and 3 hrs after infection; type: functional; conditions: route subcutaneous
Pseudomonas aeruginosa [23] = assay: Antimicrobial activity against Pseudomonas aeruginosa OC 4354 infected in immunocompromized SKH1 mouse assessed as log change in bacterial colony forming unit at 6.2 mg/kg/day, sc; type: functional; conditions: route subcutaneous; procedure, shortened: as §2
[24] = fT>MIC in Pseudomonas aeruginosa OC 4351 infected sc dosed SKH1 mouse administered in 24 hrs dosing interval; type: functional
[25] = Half life in Staphylococcus aureus infected immunocompetent SKH1 mouse skin at 50 mg/kg, sc; type: ADME, organism-based, Zone of skin; set-up: dose 50 mg/kg, route subcutaneous; procedure, shortened: as §1
[26] = Half life in Pseudomonas aeruginosa infected immunocompromized SKH1 mouse skin at 50 mg/kg, sc
Plasma [27] = assay: fCmax in immunocompetent SKH1 mouse plasma at 50 mg/kg, sc; type: ADME, organism-based; set-up: dose 50 mg/kg, route subcutaneous; conditions: in vivo; procedure, shortened: as §1
Pseudomonas aeruginosa [28] = assay: Antimicrobial activity against Pseudomonas aeruginosa OC 4351 infected in immunocompromized SKH1 mouse assessed as log change in bacterial colony forming unit at 100 mg/kg/day, sc; type: functional; conditions: route subcutaneous; procedure, shortened: as §2
[29] = Tmax in immunocompromized SKH1 mouse skin at 50 mg/kg, sc; type: ADME, organism-based, Zone of skin; set-up: dose 50 mg/kg, route subcutaneous; procedure, shortened: as §1
Pseudomonas aeruginosa [30] = assay: Antimicrobial activity against Pseudomonas aeruginosa OC 4354 infected in immunocompromized SKH1 mouse assessed as log change in bacterial colony forming unit at 100 mg/kg/day, sc; type: functional; conditions: route subcutaneous; procedure, shortened: as §2
Staphylococcus aureus [31] = assay: Antimicrobial activity against methicillin-susceptible Staphylococcus aureus Smith OC 4172 infected in SKH1 mouse assessed as log change in bacterial colony forming unit per gram of skin tissue at 100 mg/kg/day, sc (reference value: 1.6 deltalog CFU); type: functional; conditions: route subcutaneous

`Nc1nc(/C(=N/O)C(=O)N[C@@H]2C(=O)N3C(C(=O)O)=C(/C=C4\CCN([C@@H]5CCNC5)C4=O)CS[C@H]23)ns1` [CEFTOBIPROLE] showed a half-life [1] of 17 min, an Activity (Pseudomonas aeruginosa [2]) of 847 mm3 and an Activity (Staphylococcus aureus [3]) of 1058 mm3. The fAUC (Zone of skin [4]) was 668 µg·min/mL, the Activity (Staphylococcus aureus [5]) was 484 mm3 and the Activity (Staphylococcus aureus [6]) was 896 mm3. It also gave a fAUC (Plasma [7]) of 2011 µg·min/mL, an Activity (Pseudomonas aeruginosa [8]) of 1028 mm3 and a deltalog10CFU (Pseudomonas aeruginosa [9]) of -0.9. The fCmax (Plasma [10]) was 69 µg/mL, the fraction unbound [11] was 0.84 and the deltalog10CFU (Staphylococcus aureus [12]) was 1.5. For the same compound, the deltalog10CFU (Staphylococcus aureus [13]) was -1, the Activity (Pseudomonas aeruginosa [14]) was 1593 mm3 and the deltalog10CFU (Staphylococcus aureus [15]) was 0.3. It also gave a fAUC (Plasma [16]) of 481 µg·min/mL, a fCmax (Zone of skin [17]) of 13 µg/g and a deltalog10CFU (Pseudomonas aeruginosa [18]) of -1.3. It also gave a fCmax (Zone of skin [19]) of 9 µg/g, an MIC (Pseudomonas aeruginosa [20]) of 4 µg/mL and an Activity (Staphylococcus aureus [21]) of 555 mm3. The “fT>MIC” value [22] was over 4 h, the deltalog10CFU (Pseudomonas aeruginosa [23]) was -0.4 and the “fT>MIC” value [24] was 9.1%. It also gave a half-life [25] of 15 min, a half-life [26] of 76 min and a fCmax (Plasma [27]) of 66 µg/mL. The deltalog10CFU (Pseudomonas aeruginosa [28]) was -1.1, the Tmax [29] was 15 min and the deltalog10CFU (Pseudomonas aeruginosa [30]) was -1.4. It also gave a deltalog10CFU (Staphylococcus aureus [31]) of -1.7.
